Experimental data: ChEMBL document CHEMBL1156237, “Antiviral activity of benzimidazole derivatives. II. Antiviral activity of 2-phenylbenzimidazole derivatives” (Bioorg Med Chem, 2010)
Activity calls are given as the source filed them. How the calls were made is not given here.

What was measured:
[1] = Cytotoxicity against human MT4 cells after 96 hrs by MTT assay; assay type: cell-based; conditions: MT4 cells
Outline: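 Exponentially growing MT-4 cells at 1 × 10^5 cells/mL in RPMI-1640 with 10% FCS, exposed to serial compound dilutions at 37 °C, 5% CO2. Viability by MTT after 96 h; CC50 is the concentration reducing viability of mock-infected cells by 50%.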

[2] = Cytotoxicity against MDBK cells after 48 to 96 hrs by MTT assay; assay type: cell-based, Bos taurus; conditions: cattle, MDBK cells
Outline: (§1)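 Cell seeding: MDBK at 6 × 10^5 cells/mL in MEM-E with 10% horse serum and 1 mM Na pyruvate; BHK at 1 × 10^6 cells/mL in MEM-E with 10% FBS. Serial compound dilutions, 37 °C, 5% CO2. Viability of mock-infected cells by MTT after 48–96 h; CC50 is the concentration reducing viability by 50%.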

[3] = Cytotoxicity against BHK cells after 48 to 96 hrs by MTT assay; assay type: cell-based, Mesocricetus auratus; conditions: hamster; outline: as §1
[4] = Cytotoxicity against african green monkey Vero cells; assay type: cell-based; conditions: chlorocebus sabaeus
Outline: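 Vero 76 monolayers exposed to serial compound dilutions, run in parallel on the same 24-well plates as the plaque-reduction assays. CC50 is the concentration reducing viability of mock-infected cells by 50%.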

[5] = tested on: Human immunodeficiency virus 1; experiment: Antiviral activity against HIV1 3B infected in human MT4 cells assessed as protection from virus-induced cytopathogenicity after 4 days by MTT method; assay type: functional, organism-based
Outline: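 MT-4 cells, 1 × 10^4/well in RPMI with or without serial compound dilutions, infected with HIV-1 IIIB, 100 CCID50 (m.o.i. 0.01). Protection from virus-induced cytopathogenicity read by MTT.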

[6] = tested on: Vesicular stomatitis virus; experiment: Antiviral activity against VSV Indiana lab infected in african green monkey Vero cells after 2 days by plaque reduction assay; assay type: functional, organism-based
[7] = tested on: Bovine viral diarrhea virus 1; experiment: Antiviral activity against Bovine viral diarrhea virus NADL infected in MDBK cells assessed as protection from virus-induced cytopathogenicity after 3 to 4 days by MTT method; assay type: functional, organism-based, Bovine viral diarrhea virus 1-NADL; conditions: Bovine viral diarrhea virus isolates and strains, MDBK
Outline: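 Cytopathogenicity protection assay. MDBK cells at 3 × 10^4/well, grown overnight to confluence. Infected with BVDV NADL at m.o.i. 0.01 in MEM-E with 0.5% inactivated FBS, 1 mM Na pyruvate and 1% kanamycin. Serial compound dilutions added after 1 h. After 3–4 days at 37 °C, viability read by MTT; EC50 is the concentration giving 50% protection.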

[8] = tested on: Yellow fever virus; experiment: Antiviral activity against Yellow fever virus 17D infected in BHK cells assessed as protection from virus-induced cytopathogenicity after 3 to 4 days by MTT method; assay type: functional, organism-based
[9] = tested on: Coxsackievirus B2; experiment: Antiviral activity against Human coxsackievirus B2 Ohio-1 infected in african green monkey Vero cells after 3 days by plaque reduction assay; assay type: functional, organism-based, Coxsackievirus B2 (strain Ohio-1); conditions: Enterovirus B, Vero, 72 h
Outline: (§2)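 Plaque reduction assay. Vero 76 cells at 2 × 10^5/well, grown overnight to confluence in D-MEM with 10% FBS. Infected 2 h with 50–100 PFU/well, unadsorbed virus removed. Overlay of D-MEM with 1% inactivated FBS and 0.75% methylcellulose, with or without serial compound dilutions. Incubated at 37 °C for 3 days (HSV-1 KOS, CVB-2 Ohio-1) or 5 days (RSV A2). Fixed and stained with crystal violet in 50% ethanol; plaques counted; EC50 by linear regression.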

[10] = tested on: Poliovirus 1; experiment: Antiviral activity against Polio virus type1 Sabin strain Chat infected in african green monkey Vero cells after 2 days by plaque reduction assay; assay type: functional, organism-based, Human poliovirus 1 strain Sabin; conditions: Enterovirus C, 48 h
[11] = tested on: Human alphaherpesvirus 1; experiment: Antiviral activity against HSV1 KOS infected in african green monkey Vero cells after 3 days by plaque reduction assay; assay type: functional, organism-based; conditions: Human alphaherpesvirus 1, KOS, 72 h; outline: as §2
[12] = tested on: Respiratory syncytial virus; experiment: Antiviral activity against RSV A2 infected in african green monkey Vero cells after 5 days by plaque reduction assay; assay type: functional, organism-based; conditions: human respiratory syncytial virus, A2, Vero, 120 h; outline: as §2
[13] = tested on: Vaccinia virus; experiment: Antiviral activity against Vaccinia virus Elstree-Lister infected in african green monkey Vero cells after 3 days by plaque reduction assay; assay type: functional, organism-based; conditions: Orthopoxvirus vaccinia, 72 h

SMILES | CC50 at 96 h [1] | CC50 [2] | CC50 [3] | CC50 [4] | Activity [5] | Activity [6] | EC50 [7] | EC50 [8] | EC50 [9] | EC50 [10] | EC50 [11] | EC50 [12] | EC50 [13]
Fc1ccc(-c2nc3cc(C(F)(F)F)ccc3[nH]2)cc1 | 22 µM | 19 µM | 25 µM | 60 µM | inactive | inactive | > 19 µM | > 25 µM | 13 µM | > 60 µM | > 60 µM | > 60 µM | 8 µM
COc1ccc(-c2nc3cc([N+](=O)[O-])ccc3[nH]2)c(OC)c1 | > 100 µM | > 100 µM | > 100 µM | > 100 µM | inactive | inactive | 45 µM | > 100 µM | > 100 µM | > 100 µM | > 100 µM | > 100 µM | > 100 µM
Fc1cccc(F)c1-c1nc2cc(Cl)c(Cl)cc2[nH]1 | 17 µM | 43 µM | > 100 µM | > 100 µM | inactive | inactive | > 43 µM | > 100 µM | 30 µM | > 100 µM | > 100 µM | > 100 µM | > 100 µM
COc1ccc(-c2nc3cc(C(F)(F)F)ccc3[nH]2)c(OC)c1 | > 100 µM | > 100 µM | > 100 µM | > 100 µM | inactive | inactive | > 100 µM | > 100 µM | 32 µM | > 100 µM | > 100 µM | > 100 µM | > 100 µM
COc1ccc(-c2nc3cc(C(C)=O)ccc3[nH]2)c(OC)c1 | > 100 µM | > 100 µM | > 100 µM | > 100 µM | inactive | inactive | 42 µM | > 100 µM | > 100 µM | > 100 µM | > 100 µM | > 100 µM | > 100 µM
COc1ccc(-c2nc3cc(C(F)(F)F)ccc3[nH]2)c(N)c1 | 5 µM | 4 µM | ≥ 100 µM | 50 µM | inactive | inactive | > 4 µM | 20 µM | 6 µM | 18 µM | > 50 µM | > 50 µM | > 50 µM
O=[N+]([O-])c1ccc(-c2nc3cc(C(F)(F)F)ccc3[nH]2)c([N+](=O)[O-])c1 | 9 µM | 16 µM | 8 µM | 25 µM | inactive | inactive | > 16 µM | > 8 µM | 9 µM | > 25 µM | > 25 µM | > 25 µM | > 25 µM
O=[N+]([O-])c1ccc(-c2nc3cc(C(F)(F)F)ccc3[nH]2)cc1 | 6 µM | 6 µM | 18 µM | 45 µM | inactive | inactive | > 6 µM | > 18 µM | 12 µM | > 45 µM | > 45 µM | > 45 µM | 4 µM
Fc1cccc(F)c1-c1nc2cc(C(F)(F)F)ccc2[nH]1 | 100 µM | ≥ 100 µM | ≥ 100 µM | 25 µM | inactive | inactive | > 100 µM | > 100 µM | > 25 µM | > 25 µM | > 25 µM | > 25 µM | > 25 µM
COc1ccc(-c2nc3cc(C(F)(F)F)ccc3[nH]2)c([N+](=O)[O-])c1 | 85 µM | 55 µM | 100 µM | 20 µM | inactive | inactive | > 55 µM | > 100 µM | > 20 µM | > 20 µM | > 20 µM | > 20 µM | > 20 µM
O=[N+]([O-])c1ccccc1-c1nc2ccccc2[nH]1 | 60 µM | > 100 µM | > 100 µM | > 100 µM | inactive | inactive | > 100 µM | > 100 µM | > 100 µM | > 100 µM | > 100 µM | 40 µM | > 100 µM
COc1ccc(-c2nc3cc([N+](=O)[O-])ccc3[nH]2)c(OC)c1OC | > 100 µM | > 100 µM | > 100 µM | > 100 µM | inactive | inactive | > 100 µM | > 100 µM | > 100 µM | > 100 µM | > 100 µM | > 100 µM | > 100 µM
COc1ccc(-c2nc3cc(Cl)c(Cl)cc3[nH]2)c([N+](=O)[O-])c1 | 2 µM | 28 µM | 80 µM | 80 µM | inactive | inactive | > 28 µM | > 80 µM | > 80 µM | > 80 µM | > 80 µM | > 80 µM | > 80 µM
COc1ccc(-c2nc3cc(C(C)=O)ccc3[nH]2)c(OC)c1OC | > 100 µM | > 100 µM | > 100 µM | > 100 µM | inactive | inactive | > 100 µM | > 100 µM | > 100 µM | > 100 µM | 40 µM | > 100 µM | > 100 µM
Cn1c(-c2ccc([N+](=O)[O-])cc2)nc2cc(C(F)(F)F)ccc21 | ≥ 100 µM | > 100 µM | > 100 µM | > 100 µM | inactive | inactive | > 100 µM | > 100 µM | > 100 µM | > 100 µM | > 100 µM | > 100 µM | > 100 µM
Oc1ccc(-c2nc3cc(Cl)c(Cl)cc3[nH]2)cc1 | 12 µM | 11 µM | 29 µM | 18 µM | inactive | inactive | > 11 µM | > 29 µM | > 18 µM | > 18 µM | > 18 µM | 7 µM | > 18 µM
O=[N+]([O-])c1ccc(-c2nc3cc(C(F)(F)F)ccc3n2C2CCCCC2)cc1 | 49 µM | 68 µM | > 100 µM | > 100 µM | inactive | inactive | 60 µM | > 100 µM | 45 µM | > 100 µM | > 100 µM | > 100 µM | 87 µM
COc1cc(-c2nc3cc(C(F)(F)F)ccc3[nH]2)cc(OC)c1OC | 4 µM | 18 µM | 31 µM | 29 µM | inactive | inactive | > 18 µM | > 31 µM | 11 µM | > 29 µM | > 29 µM | > 29 µM | > 29 µM
COc1ccc(-c2nc3cc(C(F)(F)F)ccc3[nH]2)c(OC)c1OC | 93 µM | > 100 µM | 32 µM | 70 µM | inactive | inactive | > 100 µM | > 32 µM | 16 µM | 42 µM | > 70 µM | > 70 µM | > 70 µM
